Data as given in ChEMBL document CHEMBL1143029, “Heme oxygenase inhibition by 2-oxy-substituted 1-(1H-imidazol-1-yl)-4-phenylbutanes: effect of halogen substitution in the phenyl ring” (Bioorg Med Chem, 2007).

How the values were obtained:
Heme oxygenase 1 = target: T1, Heme oxygenase 1 (Rattus norvegicus, UniProt P06762); assay: Inhibition of Sprague-Dawley rat spleen microsome HO1; type: microsomes
T1 sequence (P06762 whole entry): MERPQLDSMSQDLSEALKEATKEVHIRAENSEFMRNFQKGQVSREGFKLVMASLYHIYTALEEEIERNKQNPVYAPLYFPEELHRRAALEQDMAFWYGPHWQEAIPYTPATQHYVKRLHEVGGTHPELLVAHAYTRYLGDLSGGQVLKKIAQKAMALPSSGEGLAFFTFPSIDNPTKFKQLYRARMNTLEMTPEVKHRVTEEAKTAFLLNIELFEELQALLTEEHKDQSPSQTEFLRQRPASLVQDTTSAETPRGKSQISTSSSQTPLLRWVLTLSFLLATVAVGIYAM

Rattus norvegicus = species on record: Rattus norvegicus; assay: Selectivity index, ratio of IC50 for Sprague-Dawley rat brain HO2 to IC50 for Sprague-Dawley rat spleen HO1; type: tissue-based
How it was run: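 Ratio of IC50(HO-2) to IC50(HO-1). HO-2 comes from Sprague-Dawley rat brain microsomes and HO-1 from spleen microsomes. Both were assayed identically: methemalbumin substrate, 10 min inhibitor pre-incubation at 37 °C, 15 min reaction with 1 mM NADPH, and CO measured by GC. Each IC50 was derived from sigmoidal dose–response fits of percent-control activity.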

Heme oxygenase 2 = target: T2, Heme oxygenase 2 (Rattus norvegicus, UniProt P23711); assay: Inhibition of Sprague-Dawley rat brain microsome HO2
T2 sequence (P23711 whole entry): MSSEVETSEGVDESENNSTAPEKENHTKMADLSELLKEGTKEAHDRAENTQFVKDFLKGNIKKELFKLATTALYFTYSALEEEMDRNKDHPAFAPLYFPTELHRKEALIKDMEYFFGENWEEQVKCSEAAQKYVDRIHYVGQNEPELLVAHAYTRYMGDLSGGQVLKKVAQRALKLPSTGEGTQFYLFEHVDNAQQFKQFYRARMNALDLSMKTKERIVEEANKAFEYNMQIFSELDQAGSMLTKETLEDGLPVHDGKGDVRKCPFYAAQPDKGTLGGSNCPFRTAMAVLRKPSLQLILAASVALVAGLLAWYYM

[1] = target: T3, Heme oxygenase 2 (Rattus norvegicus) (UniProt P23711); assay: Inhibition of Sprague-Dawley rat brain microsome HO2 at 0.1 uM relative to control
T3 sequence (whole entry): T2 sequence (P23711 whole entry)
How it was run: (§1)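 Spleen (HO-1) or brain (HO-2) microsomes from Sprague-Dawley rats, at 1 mg/mL protein in 100 mM phosphate buffer pH 7.4 with methemalbumin (heme–albumin) as substrate. Inhibitor hydrochloride pre-incubated 10 min at 37 °C, then 1 mM NADPH added for 15 min at 37 °C. Stopped by freezing on dry ice. CO formed measured by gas chromatography; activity given as percent of no-inhibitor control.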

[2] = target: T4, Heme oxygenase 1 (Rattus norvegicus) (UniProt P06762); settings: Sprague-Dawley, Spleen, Microsome, 100 uM
T4 sequence (whole entry): T1 sequence (P06762 whole entry)

[3] = target: T3, Heme oxygenase 2 (Rattus norvegicus); assay: Inhibition of Sprague-Dawley rat brain microsome HO2 at 100 uM relative to control; how it was run: as §1
[4] = target: T4, Heme oxygenase 1 (Rattus norvegicus); assay: Inhibition of Sprague-Dawley rat spleen microsome HO1 at 0.01 uM relative to control; type: microsomes
[5] = target: T4, Heme oxygenase 1 (Rattus norvegicus); assay: Inhibition of Sprague-Dawley rat spleen microsome HO1 at 0.1 uM relative to control; type: microsomes; how it was run: as §1

## OC(CCc1ccccc1)Cn1ccnc1 (stereo not given)
Heme oxygenase 1
  IC50: 6.2 µM
Rattus norvegicus
  Ratio IC50: 2.6

## Ic1ccc(CCC2(Cn3ccnc3)OCCO2)cc1
Heme oxygenase 2
  IC50: > 100 µM
Heme oxygenase 1
  IC50: 3.7 µM
Rattus norvegicus
  Ratio IC50: > 27

## O=C(CCc1ccc(F)cc1)Cn1ccnc1
Heme oxygenase 2
  IC50: 1.9 µM
[1]
  inhibition: 10%
Rattus norvegicus
  Ratio IC50: 1.4
[2]
  inhibition: 80%
[3]
  inhibition: 60%

## Fc1ccc(CCC2(Cn3ccnc3)OCCO2)cc1
Heme oxygenase 2
  IC50: > 100 µM
Heme oxygenase 1
  IC50: 3.8 µM
Rattus norvegicus
  Ratio IC50: > 26.3

## OC(CCc1ccc(Br)cc1)Cn1ccnc1 (stereo not given)
[4]
  inhibition: 8%
[5]
  inhibition: 55%

## O=C(CCc1ccc(I)cc1)Cn1ccnc1
[1]
  inhibition: 10%
Rattus norvegicus
  Ratio IC50: 16.4
[2]
  inhibition: 80%
[3]
  inhibition: 60%
[5]
  inhibition: 44%

## Nc1ccc(SC[C@@H]2CO[C@](CCc3ccc(Cl)cc3)(Cn3ccnc3)O2)cc1 [AZALANSTAT]
Heme oxygenase 2
  IC50: 24.5 µM
Heme oxygenase 1
  IC50: 5.3 µM
Rattus norvegicus
  Ratio IC50: 4.6

## Clc1ccc(CCC2(Cn3ccnc3)OCCO2)cc1
Heme oxygenase 1
  IC50: 4.3 µM
Rattus norvegicus
  Ratio IC50: > 23.2

## O=C(CCc1ccccc1)Cn1ccnc1
[2]
  inhibition: 80%
[3]
  inhibition: 60%

## OC(CCc1ccc(Cl)cc1)Cn1ccnc1 (stereo not given)
Rattus norvegicus
  Ratio IC50: 8
[3]
  inhibition: 90%

## O=C(CCc1ccc(Br)cc1)Cn1ccnc1
Heme oxygenase 2
  IC50: 9.5 µM
[3]
  inhibition: 60%

## OC(CCc1ccc(I)cc1)Cn1ccnc1 (stereo not given)
Heme oxygenase 2
  IC50: 1.8 µM

## Brc1ccc(CCC2(Cn3ccnc3)OCCO2)cc1
Heme oxygenase 2
  IC50: > 100 µM
Rattus norvegicus
  Ratio IC50: > 52.6

## c1ccc(CCC2(Cn3ccnc3)OCCO2)cc1
Heme oxygenase 2
  IC50: > 100 µM
